Screening data: PubChem, Sanford-Burnham Center for Chemical Genomics
SKN-1 block = blocks SKN-1 activity in C. elegans. C. elegans VP596 Pgst-4::GFP/RFP ratio, acrylamide-induced, 24 h. inhibition, % at 21.8 µM. actives 0.49% (n = 360,000);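 active = interference check ratio from 0.5 to 1.5 plus GFP to RFP signal ratio inhibition reaching or exceeding a fixed threshold, cut at about 30% in these data, passing the limit was not always enough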
MT1-MMP act inh = blocks activation of human MT1-MMP. actives 0.061% (n = 360,000). HT1080 RFP-PRO-GFP cells, GFP/RFP ratio fluorescence, overnight; percent of plate control window, DMSO zero. P50281. GFP/RFP ratio change, % at 20 µM;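 active = GFP/RFP ratio change of at least 30% with cell ATP level not reduced by more than half and red fluorescence within 50% of control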
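Read-out: GFP/RFP fluorescence ratio; Test system: RFP-PRO-GFP reporter HT1080 cells; Compound dosing: single-point 20 µM compound, 1% DMSO; Times: overnight compound exposure at 37 °C.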
SUMO1-SIM PPI = modulators of human SUMO1-mediated protein-protein interactions. P63165. SUMO1 binding to a labelled peptide, TR-FRET, 1 h. inhibition, % at 20 µM. actives 0.33% (n = 360,000); in the data active = inhibition above about 37%
DNMT1 inh = DNMT1 (human) enzyme inhibition | P26358 | DNMT1 molecular beacon, Hinp1I cleavage, fluorescence | inhibition (reported as % activation of signal), % at 10 µM | actives 0.83% (n = 360,000); in the data active = inhibition above about 50%
Rpn11 inh = inhibitors of human proteasome Rpn11. human 26S proteasome, Ub4-pepOG fluorescence polarization; 20S core pre-blocked with epoxomicin. AID 588493. O00487. actives 0.59% (n = 360,000). inhibition, % at 20 µM;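 active = inhibition at 20 µM, scaled to each plate's controls, above about 33%, limit read from the data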
Target sequence (O00487 whole entry, looked up): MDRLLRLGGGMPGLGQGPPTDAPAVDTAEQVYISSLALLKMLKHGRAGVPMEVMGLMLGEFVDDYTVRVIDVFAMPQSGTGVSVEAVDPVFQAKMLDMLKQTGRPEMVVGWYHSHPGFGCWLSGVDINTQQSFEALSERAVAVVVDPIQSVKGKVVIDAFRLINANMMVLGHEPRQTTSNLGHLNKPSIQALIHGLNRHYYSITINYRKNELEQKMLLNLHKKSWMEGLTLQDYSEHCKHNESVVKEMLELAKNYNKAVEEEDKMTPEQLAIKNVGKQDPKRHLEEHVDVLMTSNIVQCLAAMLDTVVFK
CSN inh = inhibitors of human CSN-mediated cullin deneddylation; actives 0.38% (n = 360,000); AID 651999; Purified CSN, SCF-Nedd8-OG deneddylation, fluorescence polarization; inhibition, % at 12.5 µM; Q92905;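 active = pattern-corrected inhibition above about 35%, with an unprinted fluorescence ratio check between 0.5 and 1.5, limit read from the data, passing the limit was not always enough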
Target sequence (Q92905 whole entry, looked up, one chain of several): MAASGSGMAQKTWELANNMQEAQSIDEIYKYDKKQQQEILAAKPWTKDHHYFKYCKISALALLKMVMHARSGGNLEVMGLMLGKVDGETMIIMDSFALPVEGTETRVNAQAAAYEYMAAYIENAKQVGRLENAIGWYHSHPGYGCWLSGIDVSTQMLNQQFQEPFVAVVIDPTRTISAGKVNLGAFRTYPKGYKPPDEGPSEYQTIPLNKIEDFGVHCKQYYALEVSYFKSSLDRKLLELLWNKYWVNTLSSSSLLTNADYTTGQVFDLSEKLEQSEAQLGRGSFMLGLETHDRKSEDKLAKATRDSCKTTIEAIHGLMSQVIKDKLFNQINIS
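test system = HEK293T-derived human Csn5 enzyme | amount = 0.24 nM Csn5 enzyme, final concentration | medium = Tris/NaCl/DTT buffer, pH 7.5 | schedule = 90 min reaction at room temperature | signal = FP | evaluation = inhibition of Csn5 cleavage, % | compound dosing = single dose of 12.5 µM compound with 0.25% DMSO | probe or stimulus = 10 nM SCFSkp2-Nedd8OG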
Beacon interf DR = beacon fluorescence artifact, dose response counter-screen; shares compounds with DNMT1 inh; AID 602382; molecular beacon fluorescence, spectral interference counter-screen; IC50, µM; 200 tested, under 10 active; call rule not given here
DNMT1 confirm = confirmation of human DNMT1 inhibitors | shares compounds with DNMT1 inh | DNMT1 molecular beacon HinP1I cleavage, fluorescence | inhibition, % at 10 µM | actives 8% (n = 2,300);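 active = average inhibition of at least 30% in the single-concentration confirmation test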
DNMT1 interf = counter-screen for DNMT1 inhibitors: spectral interference; actives 1% (n = 2,300); AID 602387; shares compounds with DNMT1 inh; activation (fluorescence interference), % at 10 µM; DNMT1 molecular beacon spectral interference counterscreen, fluorescence 485/520;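 active = activation of at least 30% at 10 µM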;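 note: DNMT1 catalytic domain with a HinP1I cleavage step and a FAM/dabcyl DNA beacon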
A number is an active result; – = inactive; · = no result given. This is a sample that favours compounds with a hit; in the whole collection about 2.3% have one here.

SMILES	SKN-1 block	MT1-MMP act inh	SUMO1-SIM PPI	DNMT1 inh	Rpn11 inh	CSN inh	DNMT1 confirm	DNMT1 interf	others
COc1cc2nc(CN3CCN(S(=O)(=O)c4cc(C)ccc4C)CC3)[nH]c(=O)c2cc1OC	–	–	–	92	–	–	–	–
CC1(C)C(=O)CC[C@]2(C)C3C(=O)C=C4[C@H]5C[C@@](C)(C(=O)O)CC[C@]5(C)CC[C@]4(C)[C@]3(C)CC[C@@H]12 (stereo partly specified)	–	–	–	–	–	–	·	·
CC(=O)N1CCc2cc(NC(=O)C3(C)CCN3Cc3ccccc3OC(F)F)ccc21 (stereo unspecified)	–	–	–	–	–	–	·	·
CCCCN(CC)CCNc1c(NC2CCN(C(=O)OCC)CC2)c(=O)c1=O	–	–	–	66	–	–	–	–
CN(c1ccccc1)c1ccc(/C=C(/CCC(=O)O)c2nc3ccccc3s2)cc1[N+](=O)[O-]	–	–	39	85	–	–	–	–	Beacon interf DR=–
CCCCNc1c(CC(C)C)nc2nc(C)cc(C)n12	–	–	–	·	·	–	·	·
COc1cccc(C(C(=O)NC2CCCC2)N2CCN(c3ncccc3C#N)CC2)c1OC (stereo unspecified)	–	–	–	·	·	–	·	·
CCC1CCC(C(=O)NNC(=O)c2cc(-c3ccco3)[nH]n2)CC1 (stereo unspecified)	–	–	–	51	–	–	–	–
Cc1cc(C)nc(Nc2ccc(Br)cc2C(=O)O)n1	–	–	–	55	–	–	–	–
CCCCNC(=O)C1C(c2ccc(OC)cc2)=Nc2ccccc2N1C(=O)c1ccc2ncccc2c1 (stereo unspecified)	–	–	–	·	·	–	·	·
CCc1nc2ccc(C(=O)NCCCn3ccnc3)cn2c1N(CC)CCOC	–	–	–	–	–	–	·	·
Cc1ccc(C)c(Cn2nnc3c(=O)[nH]c(C(=O)NCc4ccco4)nc32)c1	–	–	–	52.0	–	–	–	–
N#Cc1c(NC(=O)c2ccco2)sc2c1CCC2	–	–	–	54.2	–	39.3	–	–
COc1ccc([N+](=O)[O-])cc1NC(=O)CS(=O)(=O)c1ccc(C)cc1	–	–	–	–	–	–	·	·
OCCc1ccc(NCCc2cccs2)cc1	–	–	–	–	–	–	·	·
Cc1ccc(Nc2nnc(SCc3nc4ccccc4c(=O)[nH]3)s2)cc1	–	–	–	66.0	–	–	–	–
Cc1ccc(-n2nnnc2SCC(=O)Nc2ccc3c(c2)OCCO3)cc1C	–	–	–	–	–	–	·	·
COc1cc(CNC(=O)c2cc(-c3cc(Cl)ccc3OC)n[nH]2)cc(OC)c1	–	–	–	–	–	–	·	·
C=CCn1c(N)c(C(=O)OCCC)c2nc3ccccc3nc21	–	–	–	60	–	–	–	–
Cc1cc(-c2ccccc2)nc2c(Br)c(C(=O)O)nn12	–	–	–	52	–	–	–	–
O=C(NCC1CC1)C1Cc2c(-c3ccc4c(c3)OCO4)ccnc2O1 (stereo unspecified)	–	–	–	–	–	–	·	·
O=C(N/N=C/c1ccc(OC(=O)c2cccs2)cc1)c1cccc(F)c1	–	–	–	64	–	–	–	–
COCCn1c(N)c(C(=O)OCc2ccccc2)c2nc3ccccc3nc21	–	–	–	–	–	–	·	·
O=C(COC(=O)c1ccc([N+](=O)[O-])s1)NC(=O)NCc1ccccc1	–	–	–	–	–	–	·	·
O=C(CSCc1ccccc1Br)NC1CC1	–	–	–	81	–	–	–	–
SMILES	SKN-1 block	MT1-MMP act inh	SUMO1-SIM PPI	DNMT1 inh	Rpn11 inh	CSN inh	DNMT1 confirm	DNMT1 interf	others
Oc1cccc2cc3cccc(O)c3c(O)c12	–	–	–	87	–	–	77	–	Beacon interf DR=–
Cc1nn(CCO)c2nc(-c3cccs3)cc(C(F)(F)F)c12	–	–	–	60.3	–	–	–	–
c1cc2ccc3ccc(-n4cnnn4)c4ccc(c1)c2c34	–	–	–	60	–	–	–	–
C=CCSC1=N/C(=C\c2cc(OC)c3c(c2)OCO3)C(=O)S1	–	–	–	74	–	–	–	–
O=C(NCc1cccnc1)c1cc(C2CCCN(C(=O)c3cccc(O)c3)C2)on1 (stereo unspecified)	–	–	–	–	–	–	·	·
Cc1cc[n+](CC(=O)c2ccc(NC(=O)c3ccccc3)cc2)c2ccccc12	–	–	–	53	–	–	–	–
O=C(N/N=C1/C(=O)c2cccc3cccc1c23)c1ccc(Cl)cc1	–	–	71.2	96.5	–	–	–	–
CSc1nc(N(C)CCO)c2sc3nc(-c4ccco4)c4c(c3c2n1)CCC4	–	–	–	–	–	–	·	·
CCCCN(C)C(=O)c1sc(=O)n(Cc2ccc(Cl)c(Cl)c2)c1C	–	–	–	–	–	–	·	·
COc1cccc(NS(=O)(=O)c2ccc3c(c2)C2C=CCC2C(c2ccc(C(=O)O)cc2)N3)c1 (stereo unspecified)	–	–	44	90	–	–	–	–	Beacon interf DR=–
COc1ccc(Nc2nc(=O)c3cc([N+](=O)[O-])ccc3s2)cc1	–	–	–	65	–	–	–	–
O=C(CCS(=O)(=O)c1ccc(Br)cc1)Nc1cc(F)ccc1F	–	–	–	62	–	–	–	–
Cc1c(NS(=O)(=O)c2cc(C(=O)OCC(=O)c3ccccc3F)ccc2Cl)c(=O)n(-c2ccccc2)n1C	–	–	–	63	–	–	–	–
Cc1c(NS(=O)(=O)c2cc(C(=O)O)ccc2Cl)c(=O)n(-c2ccccc2)n1C	–	–	–	–	–	–	·	·
Cc1ccccc1-c1cc2nc(C)c(Cl)c(=O)n2[nH]1	–	–	–	–	–	–	·	·
COC(=O)CNC(=O)CCc1nnc(C2(c3ccc(Cl)cc3)CCC2)o1	–	–	–	58.2	–	–	–	–
CCCc1cc(=O)[nH]c(SCC(=O)Nc2ccc(C)c(S(=O)(=O)N3CCCCC3)c2)n1	–	–	–	–	–	–	·	·
CCc1nc2c(OCC(N)=O)cccn2c1N(C)C(=O)C(C)C	–	–	–	–	–	–	·	·
